ChEMBL document CHEMBL3877303 (J Med Chem, 2017)
Activity calls are given as the source filed them. The rule behind the calls is not given here.

Experiments:
[1] = Cell cycle arrest in human KU812 cells assessed as accumulation at G0/G1 phase at 1 uM after 12 hrs by propidium iodide/RNase staining based flow cytometry; assay type: functional
How it was run: (§1)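 Cells were exposed to serially diluted compound, then fixed in cold 70% ethanol overnight at -20 °C. They were stained with PI/RNase buffer for DNA-content cell-cycle analysis.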

[2] = molecular target: T1, Mast/stem cell growth factor receptor Kit (Homo sapiens, UniProt P10721); settings: GISTT1, 1 uM
[3] = molecular target: T1, Mast/stem cell growth factor receptor Kit; settings: GISTT1, 1 uM; remark: listed apart in the source
[4] = molecular target: T1, Mast/stem cell growth factor receptor Kit; settings: 1 uM
[5] = molecular target: T1, Mast/stem cell growth factor receptor Kit; test: Inhibition of recombinant C-terminal polyhistidine-tagged human c-KIT expressed in mammalian expression system using Tyr 06 peptide as substrate measured after 1hr by FRET based Z'Lyte assay
[6] = molecular target: Tyrosine-protein kinase ABL1 (Homo sapiens, UniProt P00519); test: Inhibition of C-terminal His-tagged human ABL1 expressed in baculovirus infected SF9 cells assessed as residual activity at 1 uM using Tyr 02 peptide as substrate measured after 1 hr by FRET based Z'Lyte assay relative to control
[7] = system: BaF3; test: Inhibition of BCR/ABL p210 fusion protein F317L mutant (unknown origin) expressed in BAF3 cells assessed as growth inhibition measured after 72 hrs by CellTiter-Glo or CCK8 assay; assay type: cell-based; settings: Homo sapiens
How it was run: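 BaF3 lines were made by retroviral transduction with kinase-fusion MSCV vectors packaged in HEK293T cells. Cells were selected with puromycin for 48 h, then selected again without IL-3 so growth depends on the introduced kinase. […] They were seeded at 1 to 2.5×10^4 cells/mL with compound dilutions and incubated 72 h. Viability was read by CellTiter-Glo luminescence or CCK-8 absorbance (450/655 nm), normalized to DMSO control; GI50 was curve-fitted from triplicate tests.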

[8] = Antiproliferative activity against human K562 cells measured after 72 hrs by CellTiter-Glo or CCK8 assay; assay type: functional; settings: K562, 72 h
[9] = Cell cycle arrest in human KU812 cells assessed as accumulation at G0/G1 phase at 0.3 uM after 12 hrs by propidium iodide/RNase staining based flow cytometry; assay type: functional; how it was run: as §1
[10] = Cell cycle arrest in human MEG01 cells assessed as accumulation at G0/G1 phase at 0.3 uM after 24 hrs by propidium iodide/RNase staining based flow cytometry; assay type: functional; settings: MEG-01; how it was run: as §1
[11] = AUC (0 to infinity) in Sprague-Dawley rat at 1 mg/kg, iv; assay type: ADME, organism-based; set-up: dose 1 mg/kg, route intravenous, time infinity; settings: in vivo
How it was run: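 Male Sprague-Dawley rats aged six to eight weeks were fasted overnight and then dosed iv or orally. Blood (~0.2 mL) was drawn from the jugular vein into heparin and kept on ice. Sampling was at 1 min to 8 h for iv and 5 min to 24 h for oral. Plasma was separated by centrifugation at 2-8 °C and stored at -80 °C until analysis.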

[12] = Mean residence time (0 to t) in Sprague-Dawley rat at 1 mg/kg, iv; assay type: ADME, organism-based; settings: in vivo
How it was run: (§2)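 Male Sprague-Dawley rats, 6-8 weeks old, fasted overnight, dosed iv or po. Jugular vein blood (~0.2 mL, heparin) sampled at 1 min to 8 h (iv) or 5 min to 24 h (po). Plasma separated by centrifugation at 2-8 °C and stored at -80 °C before analysis.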

[13] = Oral bioavailability in Sprague-Dawley rat at 10 mg/kg; assay type: ADME, organism-based; settings: in vivo; how it was run: as §2
[14] = molecular target: Platelet-derived growth factor receptor beta (Homo sapiens, UniProt P09619); test: Inhibition of recombinant His-tagged human PDGFR-beta cytoplasmic domain (558 to 1106 residues) expressed in baculovirus expression system assessed as residual activity at 1 uM by KINOMEscan binding assay relative to control
Sequence of Platelet-derived growth factor receptor beta (P09619 whole entry, the tested form may be a part): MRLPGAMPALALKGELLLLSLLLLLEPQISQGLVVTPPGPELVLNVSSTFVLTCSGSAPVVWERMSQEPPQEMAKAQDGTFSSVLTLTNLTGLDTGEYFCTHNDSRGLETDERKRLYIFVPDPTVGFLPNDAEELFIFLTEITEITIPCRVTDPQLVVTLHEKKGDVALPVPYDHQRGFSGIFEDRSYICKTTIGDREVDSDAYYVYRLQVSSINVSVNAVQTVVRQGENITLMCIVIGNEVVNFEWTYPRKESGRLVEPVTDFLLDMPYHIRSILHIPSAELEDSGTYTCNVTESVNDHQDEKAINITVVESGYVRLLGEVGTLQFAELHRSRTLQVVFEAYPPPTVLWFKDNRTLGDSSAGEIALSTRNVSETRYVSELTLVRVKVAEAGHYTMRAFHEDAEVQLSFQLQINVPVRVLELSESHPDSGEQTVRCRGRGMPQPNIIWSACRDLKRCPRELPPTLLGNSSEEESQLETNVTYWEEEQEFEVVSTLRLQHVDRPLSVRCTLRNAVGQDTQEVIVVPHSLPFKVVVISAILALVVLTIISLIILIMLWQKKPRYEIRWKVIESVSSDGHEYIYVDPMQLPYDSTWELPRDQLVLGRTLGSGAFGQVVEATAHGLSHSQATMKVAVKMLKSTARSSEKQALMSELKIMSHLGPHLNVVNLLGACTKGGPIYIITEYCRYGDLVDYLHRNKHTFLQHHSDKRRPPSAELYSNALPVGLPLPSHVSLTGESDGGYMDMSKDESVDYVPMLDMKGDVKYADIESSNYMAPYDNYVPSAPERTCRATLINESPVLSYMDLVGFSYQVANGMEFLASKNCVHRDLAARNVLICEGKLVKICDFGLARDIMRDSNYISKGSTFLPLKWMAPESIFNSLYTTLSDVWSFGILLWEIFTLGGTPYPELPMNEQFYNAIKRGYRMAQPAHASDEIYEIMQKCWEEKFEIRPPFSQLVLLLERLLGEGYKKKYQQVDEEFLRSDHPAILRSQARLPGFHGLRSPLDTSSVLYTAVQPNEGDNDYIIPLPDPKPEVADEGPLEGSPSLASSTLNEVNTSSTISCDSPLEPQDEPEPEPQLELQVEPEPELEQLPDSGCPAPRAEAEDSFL

T1 sequence (P10721 whole entry): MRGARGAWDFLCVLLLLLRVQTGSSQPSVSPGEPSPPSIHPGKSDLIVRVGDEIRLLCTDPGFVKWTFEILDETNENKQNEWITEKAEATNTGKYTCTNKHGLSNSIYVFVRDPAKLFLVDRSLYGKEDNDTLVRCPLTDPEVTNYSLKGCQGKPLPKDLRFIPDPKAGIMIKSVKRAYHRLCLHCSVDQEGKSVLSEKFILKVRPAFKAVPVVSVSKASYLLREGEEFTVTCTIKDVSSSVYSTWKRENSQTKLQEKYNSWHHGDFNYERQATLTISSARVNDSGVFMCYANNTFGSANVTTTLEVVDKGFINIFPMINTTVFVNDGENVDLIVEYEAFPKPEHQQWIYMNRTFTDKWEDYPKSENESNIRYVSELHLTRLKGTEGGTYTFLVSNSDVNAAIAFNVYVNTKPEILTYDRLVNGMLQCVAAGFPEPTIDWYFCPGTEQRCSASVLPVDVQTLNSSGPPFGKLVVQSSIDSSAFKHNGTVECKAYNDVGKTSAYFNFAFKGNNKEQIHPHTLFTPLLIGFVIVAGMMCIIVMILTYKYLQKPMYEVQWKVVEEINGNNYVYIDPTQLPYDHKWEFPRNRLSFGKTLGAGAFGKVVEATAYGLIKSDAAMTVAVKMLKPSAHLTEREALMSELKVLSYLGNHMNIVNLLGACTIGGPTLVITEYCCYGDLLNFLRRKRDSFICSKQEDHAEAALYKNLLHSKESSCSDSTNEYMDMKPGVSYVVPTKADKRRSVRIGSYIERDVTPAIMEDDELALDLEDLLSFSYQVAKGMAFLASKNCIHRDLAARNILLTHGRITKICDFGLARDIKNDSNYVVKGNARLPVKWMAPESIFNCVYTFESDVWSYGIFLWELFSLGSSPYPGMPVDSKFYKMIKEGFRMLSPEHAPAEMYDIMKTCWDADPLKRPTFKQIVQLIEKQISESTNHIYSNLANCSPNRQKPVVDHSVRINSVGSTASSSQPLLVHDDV
Sequence of Tyrosine-protein kinase ABL1 (P00519 whole entry, the tested form may be a part): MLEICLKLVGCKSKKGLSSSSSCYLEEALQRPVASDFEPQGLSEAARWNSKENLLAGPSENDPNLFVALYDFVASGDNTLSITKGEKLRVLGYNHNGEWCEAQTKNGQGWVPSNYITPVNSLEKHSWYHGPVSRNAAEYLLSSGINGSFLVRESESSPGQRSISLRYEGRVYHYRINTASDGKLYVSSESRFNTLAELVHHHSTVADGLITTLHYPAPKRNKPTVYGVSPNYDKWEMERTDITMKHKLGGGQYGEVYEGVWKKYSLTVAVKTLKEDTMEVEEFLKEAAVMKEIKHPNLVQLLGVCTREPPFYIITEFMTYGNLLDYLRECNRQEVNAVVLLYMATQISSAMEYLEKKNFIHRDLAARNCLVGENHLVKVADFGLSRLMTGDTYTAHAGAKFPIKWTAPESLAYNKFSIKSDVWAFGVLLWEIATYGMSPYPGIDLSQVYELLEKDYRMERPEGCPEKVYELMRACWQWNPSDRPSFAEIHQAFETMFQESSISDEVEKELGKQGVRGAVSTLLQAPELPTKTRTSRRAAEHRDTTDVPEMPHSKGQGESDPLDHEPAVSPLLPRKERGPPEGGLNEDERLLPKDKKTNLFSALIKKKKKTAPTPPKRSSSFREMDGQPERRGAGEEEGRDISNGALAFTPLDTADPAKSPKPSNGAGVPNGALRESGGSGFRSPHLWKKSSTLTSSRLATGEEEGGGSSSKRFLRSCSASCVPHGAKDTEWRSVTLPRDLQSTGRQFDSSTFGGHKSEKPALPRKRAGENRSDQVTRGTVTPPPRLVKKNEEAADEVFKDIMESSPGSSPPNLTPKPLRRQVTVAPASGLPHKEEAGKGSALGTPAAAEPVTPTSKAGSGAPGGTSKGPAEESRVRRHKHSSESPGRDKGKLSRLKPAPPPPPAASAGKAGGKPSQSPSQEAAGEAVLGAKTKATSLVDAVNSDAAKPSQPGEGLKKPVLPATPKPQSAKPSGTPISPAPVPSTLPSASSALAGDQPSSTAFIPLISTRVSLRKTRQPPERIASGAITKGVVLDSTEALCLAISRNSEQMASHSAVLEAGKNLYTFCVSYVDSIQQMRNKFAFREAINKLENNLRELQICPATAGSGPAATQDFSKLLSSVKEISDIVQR

inhibition [2]	inhibition [3]	inhibition [4]	IC50 [5] [nM]	Activity [6] [%]	GI50 [7] [nM]	AUC(0-inf) [11] [ng·h/mL]	MRT last [12] [h]	bioavailability [13] [%]	Activity [14] [%]	SMILES	Activity [1]	GI50 [8] [nM]	Activity [9]	Activity [10]
Active	Active	Active	–	–	–	–	–	–	–	Cc1ccc(NC(=O)c2ccc(CN3CCN(C)CC3)cc2)cc1Nc1nccc(-c2cccnc2)n1 [IMATINIB]	Active	–	–	–
–	–	–	75	0.3	670	558	1.93	47.5	0.3	Cc1ccc(C(=O)N2CCC(Oc3cc(NC(=O)c4ccc(CN5CCN(C)CC5)c(C(F)(F)F)c4)ccc3C)CC2)cn1	–	27	Active	Active
